Screening data (PubChem)
MrgX1 antagonist = antagonists of human MrgX1 receptor, primary screen, HEK293 cells, Fluo-4 calcium flux; 1.3% of 310,000 active; B-score at 10 µM; AID 588676, 2011; BAM8-22 antagonism; active compounds read low;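 active = calcium-response B-score plate-corrected more than 3 library SD below zero, starting fluorescence within 5 deviations, no agonist response on first addition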;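 note: peak minus trough fluorescence over baseline after final BAM8-22 challenge near maximal dose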
Target sequence (Q96LB2 whole entry, looked up): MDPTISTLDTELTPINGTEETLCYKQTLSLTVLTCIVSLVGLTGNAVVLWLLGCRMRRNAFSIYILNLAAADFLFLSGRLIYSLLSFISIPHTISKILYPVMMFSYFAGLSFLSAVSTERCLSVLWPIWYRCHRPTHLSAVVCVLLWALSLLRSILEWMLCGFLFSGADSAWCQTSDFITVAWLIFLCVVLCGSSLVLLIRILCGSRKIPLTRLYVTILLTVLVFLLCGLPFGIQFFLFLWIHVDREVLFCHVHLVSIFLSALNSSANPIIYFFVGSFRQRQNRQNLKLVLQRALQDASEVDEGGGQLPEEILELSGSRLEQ
MrgX1 PAM = positive allosteric modulators of MrgX1, primary screen, HEK293 cells, Fluo-4 calcium flux | FDSS; active compounds read high | B-score at 10 µM | Mas-related G-protein coupled receptor member X1 (Homo sapiens), Q96LB2 | 0.63% of 310,000 active;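 active = plate-corrected calcium response at least 3 library SD above typical, normal starting fluorescence, not activating the receptor alone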;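 note: compound read alongside a low EC10 to EC30 dose of BAM8-22 agonist; peak minus trough fluorescence over baseline measured at the second addition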
MrgX1 agonist = agonists of human MrgX1 receptor, primary screen, HEK293 cells, Fluo-4 calcium flux; Mas-related G-protein coupled receptor member X1 (Homo sapiens), Q96LB2; AID 588627, 2011; 0.44% of 310,000 active; Fluo-4 calcium fluorescence, agonist mode; active compounds read high; B-score at 10 µM;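 active = calcium response B-score plate-corrected fluorescence ratio at least 3 library SD, with starting fluorescence B-score inside 5 SD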
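System – MrgX1-expressing HEK293 cells · Incubation – cells plated overnight, dye loaded 0.5 h 37 °C, 0.5 h room temperature · Technique – kinetic Fluo-4 NW fluorescence of intracellular calcium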
RGS4 act = RGS4 potentiators or activators, primary screen, cell-based, HEK293 M3R inducible RGS4, calcium flux; carbachol calcium flux Fluo4; active compounds read low; B-score at 10 µM; 0.92% of 310,000 active;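 active = B-score of the integrated calcium signal more than 4 SD below the library mean, with starting fluorescence not abnormally high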;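 note: negative B-score means reduced calcium response which marks RGS4 activation or potentiation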
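Reagent: ECmax carbachol challenge; Test system: M3R-expressing HEK293 line, RGS4 induced by doxycycline; Schedule: overnight RGS4 induction, 30 min dye load 37 °C, 20 min compound RT; Detection: calcium dye Fluo4 fluorescence; Read-out: Agonist-evoked peak-minus-minimum fluorescence over baseline, integrated ratio, B score.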
RGS4 inh = RGS4 inhibitors, primary screen, cell-based, HEK293 M3R inducible RGS4, calcium flux. Regulator of G-protein signaling 4 (Homo sapiens), P49798. Fluo-4 calcium flux; active compounds read high; triggered by carbachol at its EC20. B-score at 10 µM. 0.45% of 310,000 active;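 active = B-score, a plate-corrected calcium signal, over three deviations above library mean, with baseline fluorescence within five deviations of library mean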;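 note: RGS4 expression induced by doxycycline in cells with stable M3 receptor; B-score is computed from the integrated fluorescence ratio over baseline after carbachol; higher B-score means a larger calcium signal and so more RGS4 inhibition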
Target sequence (P49798 whole entry, looked up): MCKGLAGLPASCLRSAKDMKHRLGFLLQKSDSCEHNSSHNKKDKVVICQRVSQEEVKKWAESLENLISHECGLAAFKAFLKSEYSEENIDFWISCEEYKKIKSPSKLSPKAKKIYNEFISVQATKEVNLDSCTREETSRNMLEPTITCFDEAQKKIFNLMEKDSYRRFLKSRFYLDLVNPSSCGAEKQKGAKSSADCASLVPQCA
MrgX1 ant reconf = MrgX1 receptor antagonists, duplicate retest, confirmation, HEK293 cells, Fluo-4 calcium flux | shares compounds with MrgX1 antagonist | BAM8-22 calcium flux; active compounds read low | remaining BAM8-22 calcium response % of control (active compounds read low), % at 10 µM | 19% of 2,300 active | AID 602420, 2012;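 active = remaining agonist calcium response no higher than 100% minus 3 SD of agonist-only control wells, with starting fluorescence near control levels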;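 note: agonist BAM8-22 given at a near maximal EC90 to ECmax level; peak minus minimum fluorescence divided by baseline after agonist addition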
HEK293 Ca flux = nonspecific calcium signal in parental HEK293, confirmation, counter-screen for MrgX1 antagonist project, parental HEK293 cells, Fluo-4 calcium flux | fluorescence ratio F(max-min)/F0 at 10 µM | 2% of 4,000 active | Fluo-4 calcium fluorescence, FDSS | shares compounds with MrgX1 antagonist;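 active = duplicate-averaged calcium fluorescence ratio at least three times the standard deviation of buffer wells, a nonspecific response in parental cells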
HEK293 Ca counter = calcium response in parental HEK293 cells, primary screen, counter-screen for MrgX1 allosteric activator project, cell-based, Fluo-4 calcium flux, duplicate | fluorescence ratio F(max-min)/F0 at 10 µM | 0.4% of 4,000 active | Fluo-4 fluorescence ratio; active compounds read high | shares compounds with MrgX1 antagonist;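 active = calcium fluorescence ratio, averaged over duplicates, at least 3 SD of the buffer-well ratio, meaning a nonspecific response in receptor-free cells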;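 note: untransfected parental HEK293 lacking MrgX1 used as counterscreen for MrgX1 allosteric activators; fluorescence change taken during the second addition on a kinetic imager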
HEK293 Ca cntr2 = calcium response in parental HEK293 cells, primary screen, counter-screen for MrgX1 agonist project, cell-based, Fluo-4 calcium flux, duplicate, agonist mode; Fluo-4 calcium fluorescence (FDSS); active compounds read high; shares compounds with MrgX1 antagonist; fluorescence ratio F(max-min)/F0 at 10 µM; AID 624115, 2012; 8.7% of 4,000 active;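 active = calcium fluorescence ratio at least three times the spread of buffer wells, meaning a non-specific response in parental cells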
* = called active by the depositor. The list is not random: actives were taken first. Their share in the collection is about 3.5%.

What do the screens show for `O=c1[nH]c2ccccc2nc1/C=C/c1ccc(F)cc1`?
MrgX1 antagonist: -8*; MrgX1 PAM: inactive; MrgX1 agonist: inactive; RGS4 act: inactive; RGS4 inh: inactive; MrgX1 ant reconf: inactive; HEK293 Ca flux: inactive; HEK293 Ca counter: inactive; HEK293 Ca cntr2: inactive

What do the screens show for `N#Cc1cc(-c2ccccc2)nnc1Sc1ccccc1`?
MrgX1 antagonist: -4.9*; MrgX1 PAM: inactive; MrgX1 agonist: inactive; RGS4 act: inactive; RGS4 inh: inactive; MrgX1 ant reconf: 79%*; HEK293 Ca flux: inactive; HEK293 Ca counter: inactive; HEK293 Ca cntr2: inactive

What do the screens show for `Nc1cc(Cl)ccc1Oc1ccc2ccccc2c1`?
MrgX1 antagonist: inactive; MrgX1 PAM: inactive; MrgX1 agonist: inactive; RGS4 act: inactive; RGS4 inh: inactive

What do the screens show for `COc1ccc(-c2csc(/C(C#N)=C\c3ccc(O)c([N+](=O)[O-])c3)n2)cc1OC`?
MrgX1 antagonist: -11*; MrgX1 PAM: inactive; MrgX1 agonist: inactive; RGS4 act: inactive; RGS4 inh: inactive; MrgX1 ant reconf: 41%*; HEK293 Ca flux: inactive; HEK293 Ca counter: inactive; HEK293 Ca cntr2: inactive

What do the screens show for `N#Cc1c2n(cnc1=O)CCCCC2`?
MrgX1 antagonist: -4.9*; MrgX1 PAM: inactive; MrgX1 agonist: inactive; RGS4 act: inactive; RGS4 inh: inactive; MrgX1 ant reconf: inactive; HEK293 Ca flux: inactive; HEK293 Ca counter: inactive; HEK293 Ca cntr2: inactive

Results for COc1ccc(-c2cc(=O)oc3c(C)c(O)ccc23)cc1 ?
MrgX1 antagonist: inactive; MrgX1 PAM: inactive; MrgX1 agonist: inactive; RGS4 act: inactive; RGS4 inh: inactive

What do the screens show for `CC1CC(=O)c2cnc(NCc3ccco3)nc2C1` (stereo not drawn)?
MrgX1 antagonist: -7.2*; MrgX1 PAM: inactive; MrgX1 agonist: inactive; RGS4 act: inactive; RGS4 inh: inactive; MrgX1 ant reconf: inactive; HEK293 Ca flux: inactive; HEK293 Ca counter: inactive; HEK293 Ca cntr2: inactive

How did COc1ccc(C)cc1NC(=O)CCS(=O)(=O)c1ccc2c(c1)oc(=O)n2C do in these assays?
MrgX1 antagonist: inactive; MrgX1 PAM: inactive; MrgX1 agonist: inactive; RGS4 act: inactive; RGS4 inh: inactive

How did N#Cc1ccccc1Cn1cc(C#N)c2ccccc21 do in these assays?
MrgX1 antagonist: inactive; MrgX1 PAM: inactive; MrgX1 agonist: inactive; RGS4 act: inactive; RGS4 inh: inactive

Results for CCOC(=O)c1oc2ccccc2c1CSc1nnnn1-c1ccc(OC)cc1 ?
MrgX1 antagonist: -7.1*; MrgX1 PAM: inactive; MrgX1 agonist: inactive; RGS4 act: inactive; RGS4 inh: inactive; MrgX1 ant reconf: inactive; HEK293 Ca flux: inactive; HEK293 Ca counter: inactive; HEK293 Ca cntr2: inactive

Results for Cc1nnc(C)n1/N=C/c1cccnc1 ?
MrgX1 antagonist: -7.1*; MrgX1 PAM: inactive; MrgX1 agonist: inactive; RGS4 act: inactive; RGS4 inh: inactive; MrgX1 ant reconf: inactive; HEK293 Ca flux: inactive; HEK293 Ca counter: inactive; HEK293 Ca cntr2: inactive

Results for CC1(C)CC(NCc2ccncc2)CC(C)(C)N1 ?
MrgX1 antagonist: -9.7*; MrgX1 PAM: inactive; MrgX1 agonist: inactive; RGS4 act: inactive; RGS4 inh: inactive; MrgX1 ant reconf: 86%*; HEK293 Ca flux: inactive; HEK293 Ca counter: inactive; HEK293 Ca cntr2: inactive

What do the screens show for `Cc1ccc(NC(=O)CS(=O)CC(=O)N(c2ccc(C)cc2)C(C)C(=O)NC2CCCCC2)cc1` (stereo not drawn)?
MrgX1 antagonist: inactive; MrgX1 PAM: inactive; MrgX1 agonist: inactive; RGS4 act: inactive; RGS4 inh: inactive

Results for CCOC(=O)N1CCN(C(=O)c2cccc(N3C(=O)NC4CC3(C)Oc3ccc(Cl)cc34)c2)CC1 (stereo not drawn) ?
MrgX1 antagonist: inactive; MrgX1 PAM: inactive; MrgX1 agonist: inactive; RGS4 act: inactive; RGS4 inh: inactive

What do the screens show for `O=C(NCCCn1ccnc1)c1cc(S(=O)(=O)N2CCOCC2)c(Cl)cc1Cl`?
MrgX1 antagonist: -5.1*; MrgX1 PAM: inactive; MrgX1 agonist: inactive; RGS4 act: inactive; RGS4 inh: inactive; MrgX1 ant reconf: inactive; HEK293 Ca flux: inactive; HEK293 Ca counter: inactive; HEK293 Ca cntr2: inactive

How did COc1ccc([N+](=O)[O-])cc1NC(=O)C(C)OC(=O)Cn1[nH]c(=O)c2ccccc2c1=O (stereo not drawn) do in these assays?
MrgX1 antagonist: inactive; MrgX1 PAM: inactive; MrgX1 agonist: inactive; RGS4 act: inactive; RGS4 inh: inactive

What do the screens show for `O=C(Nc1ccc(Cl)cc1)c1ccc2ncsc2c1`?
MrgX1 antagonist: inactive; MrgX1 PAM: inactive; MrgX1 agonist: inactive; RGS4 act: inactive; RGS4 inh: inactive

What do the screens show for `COc1cccc(OCC(=O)NNC(=O)c2ccc3ccccc3c2)c1`?
MrgX1 antagonist: inactive; MrgX1 PAM: inactive; MrgX1 agonist: inactive; RGS4 act: inactive; RGS4 inh: inactive

What do the screens show for `O=C(Nc1cc(Cl)ccc1N1CCOCC1)c1cccnc1Cl`?
MrgX1 antagonist: inactive; MrgX1 PAM: inactive; MrgX1 agonist: inactive; RGS4 act: inactive; RGS4 inh: inactive

Results for CC(=O)Nc1nc(C(=O)O)cs1 ?
MrgX1 antagonist: -4.9*; MrgX1 PAM: inactive; MrgX1 agonist: inactive; RGS4 act: inactive; RGS4 inh: inactive; MrgX1 ant reconf: 81%*; HEK293 Ca flux: inactive; HEK293 Ca counter: inactive; HEK293 Ca cntr2: inactive
